Screening results: PubChem BioAssay, several laboratories
Scp-1 inhibitor = Scp-1 (human) phosphatase inhibition | Q9GZU7 | Recombinant Scp1, phosphopeptide, malachite green phosphate absorbance | AID 493091 | inhibition, % at 20 µM | 340,000 compounds, 0.88% hits;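 active = inhibition above about 50% at 20 µM, limit read from the data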
Target sequence (Q9GZU7 76-261 limits assumed): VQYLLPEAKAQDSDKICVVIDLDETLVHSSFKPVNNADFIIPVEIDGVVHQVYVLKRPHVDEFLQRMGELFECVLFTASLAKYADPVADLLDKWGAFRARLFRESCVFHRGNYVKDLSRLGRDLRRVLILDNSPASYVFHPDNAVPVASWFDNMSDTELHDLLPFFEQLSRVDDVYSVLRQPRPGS
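System: SCP-1 catalytic domain; Reagent: Phospho 17-mer peptide substrate; Doses: one concentration, 20 µM, with 1.0% DMSO; Incubation: 45 min room-temperature reaction, 5 min colour, 30 min stabiliser; Signal: Phosphate-binding colour reagent, absorbance read at 630 nm.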
STEP block = inhibitors of human striatal-enriched phosphatase STEP | P54829 | recombinant STEP, OMFP fluorogenic substrate, fluorescence | inhibition, % at 20 µM | 360,000 compounds, 0.25% hits;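 active = inhibition at 20 µM, scaled per plate between control wells, above about 37%, limit read from the data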
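Material: STEP (striatal-enriched tyrosine phosphatase) enzyme, cell-free | Medium: 50 mM Bis-Tris pH 6.0 with 2.5 mM DTT and 0.005% Tween 20 | Read-out: Percent inhibition scaled to no-enzyme and uninhibited-enzyme controls, plate-pattern corrected | Signal: Fluorescence read at 480 nm ex / 540 nm em | Times: 20 min reaction, room temperature, in the dark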
Pemphigus Ab inh = blocks pemphigus antibody binding to human desmoglein-3; DSG3-coupled beads, scFv-anti-DSG3-GFP binding, flow cytometry; hits give low values; binding (percent of control), % at 10 µM; 310,000 compounds, 0.48% hits; AID 588358;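 active = binding more than 3 SD below its plate's average and above zero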;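 also: hits lower antibody fragment binding to DSG3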
SUMO1-SIM PPI = alters human SUMO1 binding to SIM partners. P63165. inhibition, % at 20 µM. 360,000 compounds, 0.33% hits. SUMO1 binding to a labelled peptide, TR-FRET, 1 h. AID 602429; in the data active = inhibition above about 37%
Target sequence (P63165 whole entry, looked up): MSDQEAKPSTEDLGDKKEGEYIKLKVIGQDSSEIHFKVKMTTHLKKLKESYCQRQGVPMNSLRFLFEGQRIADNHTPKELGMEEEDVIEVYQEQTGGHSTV
LMPTP inh = LMPTP (human) inhibition; recombinant LMPTP-A, OMFP fluorogenic substrate, fluorescence intensity; inhibition, % at 20 µM; 360,000 compounds, 0.22% hits; P24666;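 active = compounds that cut the enzyme signal by at least half of the control window in the single-dose screen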
Target sequence (P24666 whole entry, looked up): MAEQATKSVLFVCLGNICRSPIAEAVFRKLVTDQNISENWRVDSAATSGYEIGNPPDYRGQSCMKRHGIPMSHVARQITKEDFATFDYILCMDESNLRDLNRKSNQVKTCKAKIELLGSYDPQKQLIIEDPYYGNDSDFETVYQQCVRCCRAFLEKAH
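Test system: LMPTP-A phosphatase enzyme; input: 0.625 nM LMPTP-A final; reagent: OMFP substrate, 400 µM final; compound dosing: 20 µM single dose, 3% DMSO; incubation: 50 min dark incubation at room temperature; measured by: endpoint fluorescence intensity from OMFP dephosphorylation; measure: % inhibition relative to no-enzyme and uninhibited control wells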
Each line names hits and unclear results; the compound was inactive in the other large screens. Hits are enriched below; roughly 1.7% of the tested compounds scored in any of these assays.

COC1=CC(=O)OC(c2ccccc2C(F)(F)F)C1 (stereo not given)	none (no result: Scp-1 inhibitor, STEP block, Pemphigus Ab inh)
Cn1nc(C(=O)Nc2ccc(S(=O)(=O)N3CCOCC3)cc2)c2ccccc2c1=O	Pemphigus Ab inh 84
O=C1NC(=Nc2ccccc2)S/C1=C/c1cccnc1	none
Cn1nnnc1SCC(=O)NC1CCCc2ccccc21 (stereo not given)	none
CCN1/C(=C/c2ccc3cc(C)ccc3[n+]2CC)Sc2ccccc21	LMPTP inh 72
Cc1c(C)c2c(OCC(=O)N3CCC(C(=O)O)CC3)cc3c(c2oc1=O)CCC(C)(C)O3	none
O=C(c1[nH]c(C(F)(F)F)nc1-c1ccccc1)N1CCc2ccccc2C1	none (no result: Scp-1 inhibitor, Pemphigus Ab inh)
Cc1cc(O)c2c(c1O)C(=O)[C@]13C(=C2O)C(=O)[C@@H]2[C@@H](O)[C@H]1[C@@H]1[C@H](O)[C@H]3C(=O)C3=C(O)c4c(O)cc(C)c(O)c4C(=O)[C@]312	Scp-1 inhibitor 58.2, STEP block 42.7, Pemphigus Ab inh -15.3, SUMO1-SIM PPI 102.9, LMPTP inh 88.0
O=C(Nc1nc2ccc(F)cc2s1)c1cccc(S(=O)(=O)N2CCc3ccccc32)c1	none
O=C(O)C1Nc2c(O)cc(Cl)c([N+](=O)[O-])c2C2C=CCC12 (stereo not given)	Scp-1 inhibitor 62, STEP block 97, Pemphigus Ab inh 66, SUMO1-SIM PPI 104, LMPTP inh 91
COc1ccc(NC(=O)CCn2c(=S)[nH]c3ccccc3c2=O)cc1Cl	Pemphigus Ab inh 82, LMPTP inh 49 (no result: Scp-1 inhibitor)
Cc1ccc(N(CC(O)CN2CCOCC2)S(=O)(=O)c2ccc([N+](=O)[O-])cc2)cc1 (stereo not given)	none
COc1ccc(C(=O)N/N=C(\C)Cn2nc([N+](=O)[O-])cc2C)cc1	none
C/C(N)=C(/C#N)C(=O)CSc1ncnc2ccccc12	none
COc1ccc(NC(=O)COc2ccc(/C=N/NC(=O)c3cccnc3)cc2OC)cc1	none
Cc1ccccc1-n1c(C)cc(/C=C2/C(=N)N3C(c4ccccc4)=CSC3=NC2=O)c1C	none
Cc1cc(NS(=O)(=O)c2ccc(N3C(=O)C4C5C=CC(C5)C4C3=O)cc2)nc(C)n1 (stereo not given)	none
COc1cc(/C=C(\NC(=O)c2cc(OC)c(OC)c(OC)c2)C(=O)NC(C(=O)O)c2ccccc2)cc(OC)c1OC (stereo not given)	none (no result: Pemphigus Ab inh)
CC[n+]1c(/C=C2\Sc3ccccc3N2C)ccc2cccc(C)c21	LMPTP inh 81
O=C(CN(C1CCCCC1)S(=O)(=O)c1ccccc1)N1CCCC1	none
COc1ccc(Oc2cccc(Cl)c2CNC(=O)CCCC(=O)O)cc1	none
CCCNC(=O)C1(C)CCN(C(=O)c2cccnc2Oc2ccccc2)C1 (stereo not given)	none (no result: Scp-1 inhibitor, Pemphigus Ab inh)
Cc1cccc(Cl)c1NC(=S)N1CCN(c2ccc([N+](=O)[O-])cn2)CC1	none
CCOC(=O)Nc1sc(NS(=O)(=O)c2ccc(C)cc2)nc1C	Pemphigus Ab inh 73.0
CC1=C(C(=O)OCC(Cl)(Cl)Cl)N2C(=O)C(NC(=O)Cc3ccccc3)C2SC1 (stereo not given)	none
CC(C)(C)c1ccc(C(=O)c2c[nH]c(C(=O)NCCCN3CCOCC3)c2)cc1	Pemphigus Ab inh -3.8
Cc1cc2ccccc2n1CCNC(=O)c1cccs1	Pemphigus Ab inh 61
CC1(C(=O)NNC(=O)C2CCCCC2)CC1(Cl)Cl (stereo not given)	none
CCCC(=O)Nc1ccc(Oc2ccc(NC(=O)CCC)cc2)cc1	Pemphigus Ab inh 55
N#Cc1cc2ccc(N3CCOCC3)cc2cc1C#N	SUMO1-SIM PPI 44.0
COC(=O)[C@]12CCCCC=C1N(CCc1ccc(OC)c(OC)c1)C(=O)[C@H](CC(=O)NCc1cccc(C(F)(F)F)c1)C2	none (no result: Scp-1 inhibitor, STEP block, Pemphigus Ab inh)
CCn1c(CC(=O)Nc2ccccc2F)nnc1SCC(=O)NC1CCCCC1	none
CCN1/C(=C/c2sc(-c3ccccc3C)c[n+]2C)Sc2ccccc21	none
COc1ccc(C)cc1NC(=O)CCCN1C(=O)C2CC=CCC2C1=O (stereo not given)	none
O=C(OCc1cc(=O)n2ccsc2n1)c1ccccc1NCCO	Scp-1 inhibitor 58.8
COc1cccc(-c2nc(NCc3ccccc3)c3ccccc3n2)c1O	none
CCOc1cc(/C=N/Nc2ccc(S(=O)(=O)Nc3ccccc3C(=O)O)cc2[N+](=O)[O-])cc(Cl)c1O	SUMO1-SIM PPI 66 (no result: Scp-1 inhibitor)
CC1(C)CC(=O)C(C(O)c2ccccc2)C(C)(C)N1 (stereo not given)	Pemphigus Ab inh 72
COc1cccc(-c2nc(NCc3ccco3)c3ccccc3n2)c1O	Pemphigus Ab inh 64.2
Cc1cc(CN(C)Cc2cn(C)nc2-c2ccc(Oc3ccccc3)cc2)on1	none
CC(/C=C/c1ccc2c(c1)OCO2)=N\NC(=O)c1cccc([N+](=O)[O-])c1	Pemphigus Ab inh 84
O=C(Cc1ccc(-n2c(=O)c3ccccc3n(Cc3ccc(F)cc3)c2=O)cc1)NCC1CCCO1 (stereo not given)	SUMO1-SIM PPI 40
Cc1cc(Nc2ccccc2C(=O)O)n(-c2cccc(Cl)c2)n1	SUMO1-SIM PPI 42
CCCCN1C(=O)C(=O)N(CC(=O)Nc2sc(CC)cc2C(=O)OCC)C1=O	none
C=CCNc1nc(-c2cccc(OC)c2O)nc2ccccc12	Pemphigus Ab inh 91.7
CC(C)c1ccc(N(CC(=O)NC2CCCCC2)C(=O)CCC(=O)Nc2ccccn2)cc1	Pemphigus Ab inh 62
C[C@@H]1CN([C@@H](C)CO)S(=O)(=O)c2ccc(Br)cc2O[C@@H]1CN(C)C(=O)C1CC1	Pemphigus Ab inh 84 (no result: Scp-1 inhibitor)
C1=C(c2ccccc2)Nc2ncnn2C1c1ccccc1 (stereo not given)	Pemphigus Ab inh 69
COc1ccc(NC(=O)Cn2ncc(Cl)c(Cl)c2=O)cc1S(=O)(=O)N1CCOCC1	Scp-1 inhibitor 99
CCOc1ccc(-c2csc(NC(=O)c3cccc(N4C(=O)CCC4=O)c3)n2)cc1	Pemphigus Ab inh 57
CN(C(=O)c1ccc(Oc2ccc([N+](=O)[O-])cc2)cc1)C1CCCCC1	Pemphigus Ab inh 92
COc1cccc(NC(=O)c2ccc(-c3ccc([N+](=O)[O-])cc3)o2)c1	Pemphigus Ab inh 83.5
CCCCN(CCCC)CCCNC(=O)Cn1cc2c(n1)-c1c(oc(C(=O)N3CCCC3)c1C)CC2	none
Cc1ccccc1C(=O)Nc1ccc2c(C#N)c3nc4ccccc4nc3n2c1	Scp-1 inhibitor 93.5
C=CCc1cccc2cc(C(=O)NCc3cccnc3)c(=O)oc12	LMPTP inh 52
COc1ccc(C(=O)NC(=S)Nc2ccc(N3CCCC3)cc2)cc1	Pemphigus Ab inh 19
O=C(O)CCC(=O)Nc1cc(C(F)(F)F)cc(C(F)(F)F)c1	SUMO1-SIM PPI 44
CC(C)CNC(=O)c1cccc(NC(=O)C(C)Oc2ccccc2)c1 (stereo not given)	none
CN(C)C(=O)c1cccc(COc2ccc(N3C(N)=NC(N)=NC3(C)C)cc2Cl)c1	none (no result: Scp-1 inhibitor)
